Results reported in ChEMBL document CHEMBL1135734, “Side-chain lactam-bridge conformational constraints differentiate the activities of salmon and human calcitonins and reveal a new design concept for potent calcitonin analogues” (J Med Chem, 2002).

Experiments:
[1] = target: T1, Calcitonin receptor (Homo sapiens) (UniProt P30988)
T1 sequence (whole entry): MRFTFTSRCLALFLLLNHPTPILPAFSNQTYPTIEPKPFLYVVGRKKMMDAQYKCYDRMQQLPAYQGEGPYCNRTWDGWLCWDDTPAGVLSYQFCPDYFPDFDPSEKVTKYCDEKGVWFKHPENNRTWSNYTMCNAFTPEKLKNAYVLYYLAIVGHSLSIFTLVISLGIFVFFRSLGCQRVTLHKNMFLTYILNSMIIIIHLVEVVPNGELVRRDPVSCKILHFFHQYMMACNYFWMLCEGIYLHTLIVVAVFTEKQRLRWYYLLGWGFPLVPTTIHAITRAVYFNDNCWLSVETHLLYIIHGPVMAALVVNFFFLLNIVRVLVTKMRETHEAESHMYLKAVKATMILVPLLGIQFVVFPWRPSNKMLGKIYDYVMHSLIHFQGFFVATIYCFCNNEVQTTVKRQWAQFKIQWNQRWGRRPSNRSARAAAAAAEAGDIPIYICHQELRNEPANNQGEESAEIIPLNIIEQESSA

[2] = target: T2, Calcitonin receptor (Rattus norvegicus) (UniProt P32214); assay: Affinity for calcitonin receptor of rat brain relative to [125I]-salmon calcitonin
T2 sequence (whole entry): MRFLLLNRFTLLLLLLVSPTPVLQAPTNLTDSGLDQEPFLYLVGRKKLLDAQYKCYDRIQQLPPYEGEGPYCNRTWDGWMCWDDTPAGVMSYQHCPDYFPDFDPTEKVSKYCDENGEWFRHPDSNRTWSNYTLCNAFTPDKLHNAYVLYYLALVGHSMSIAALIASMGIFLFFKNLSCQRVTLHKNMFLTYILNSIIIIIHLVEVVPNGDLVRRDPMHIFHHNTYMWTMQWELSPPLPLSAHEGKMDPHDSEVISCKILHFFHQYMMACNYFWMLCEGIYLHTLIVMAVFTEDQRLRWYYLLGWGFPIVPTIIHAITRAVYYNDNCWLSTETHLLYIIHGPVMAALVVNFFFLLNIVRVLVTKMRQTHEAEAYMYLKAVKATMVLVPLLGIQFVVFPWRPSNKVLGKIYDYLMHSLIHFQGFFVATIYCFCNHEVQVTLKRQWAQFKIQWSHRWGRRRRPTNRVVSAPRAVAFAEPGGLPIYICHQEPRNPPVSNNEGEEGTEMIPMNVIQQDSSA
Procedure, shortened: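 Male Sprague–Dawley rat (250–350 g) brain membranes (~0.63 mg protein/tube) were shaken on ice for 30 min with 10 pM final [125I-Tyr22]sCT and competitor in 50 mM Tris-HCl pH 7.4 with 34 μM bacitracin. Tubes were centrifuged and the pellets washed, SDS-solubilized and scintillation counted. Nonspecific binding was taken with 1 μM sCT. IC50 came from probit analysis, and relative affinity set sCT = 100%.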

| SMILES | ED50 [1] | Relative affinity [2] |
| --- | --- | --- |
| CC(C)C[C@H](NC(=O)[C@H](CCCCN)NC(=O)CNC(=O)[C@H](CC(C)C)NC(=O)[C@@H](NC(=O)[C@H](CS)NC(=O)[C@@H](NC(=O)[C@H](CO)NC(=O)[C@H](CC(C)C)NC(=O)[C@H](CC(N)=O)NC(=O)[C@H](CO)NC(=O)[C@@H](N)CS)[C@@H](C)O)C(C)C)C(=O)N[C@@H](CO)C(=O)N[C@@H](CCC(N)=O)C(=O)N[C@@H](CCC(=O)O)C(=O)N[C@@H](CC(C)C)C(=O)N[C@H]1CC(=O)NCCC[C@@H](C(=O)N[C@@H](Cc2ccc(O)cc2)C(=O)N2CCC[C@@H]2C(=O)N[C@@H](CCCN=C(N)N)C(=O)N[C@H](C(=O)N[C@@H](CC(N)=O)C(=O)N[C@H](C(=O)NCC(=O)N[C@@H](CO)C(=O)NCC(=O)N[C@H](C(=O)N2CCC[C@@H]2C(N)=O)[C@@H](C)O)[C@@H](C)O)[C@@H](C)O)NC(=O)[C@H](Cc2cn(N)cn2)NC(=O)[C@H](CC(C)C)NC(=O)[C@H](CCCCN)NC1=O | 0.053 nM | 150 |
| CC[C@H](C)[C@H](NC(=O)[C@H](C)NC(=O)[C@@H](NC(=O)[C@H](CCC(N)=O)NC(=O)[C@H]1CCCN1C(=O)[C@H](Cc1ccccc1)NC(=O)[C@@H](NC(Cc1c[nH]cn1)C(=O)N[C@@H](Cc1ccccc1)C(=O)[C@H](CCCCN)NC(=O)[C@H](CC(N)=O)NC(=O)[C@H](Cc1ccccc1)NC(=O)[C@H](CC(=O)O)NC(=O)[C@H](CCC(N)=O)NC(=O)[C@@H](NC(=O)[C@H](Cc1ccc(O)cc1)NC(=O)[C@@H](NC(=O)CNC(=O)[C@H](CC(C)C)NC(=O)[C@H](CCSC)NC(=O)[C@H](CS)NC(=O)[C@@H](NC(=O)[C@H](CO)NC(=O)[C@H](CC(C)C)NC(=O)[C@H](CC(N)=O)NC(=O)CNC(=O)[C@@H](N)CS)[C@@H](C)O)[C@@H](C)O)[C@@H](C)O)[C@@H](C)O)[C@@H](C)O)C(=O)NCC(=O)N[C@H](C(=O)NCC(=O)N[C@@H](C)C(=O)N1CCC[C@@H]1C(N)=O)C(C)C (some centres undefined) | 0.6 nM | 0.015 |
| CC(C)C[C@H](NC(=O)[C@H](CCCCN)NC(=O)CNC(=O)[C@H](CC(C)C)NC(=O)[C@@H](NC(=O)[C@H](CS)NC(=O)[C@@H](NC(=O)[C@H](CO)NC(=O)[C@H](CC(C)C)NC(=O)[C@H](CC(N)=O)NC(=O)[C@H](CO)NC(=O)[C@@H](N)CS)[C@@H](C)O)C(C)C)C(=O)N[C@@H](CO)C(=O)N[C@@H](CCC(N)=O)C(=O)N[C@@H](CCC(=O)O)C(=O)N[C@@H](CC(C)C)C(=O)N[C@H]1CC(=O)NCCC[C@@H](C(=O)N[C@@H](Cc2ccc(O)cc2)C(=O)N2CCC[C@@H]2C(=O)N[C@@H](CCCN=C(N)N)C(=O)N[C@H](C(=O)N[C@@H](CC(N)=O)C(=O)N[C@H](C(=O)NCC(=O)N[C@@H](CO)C(=O)NCC(=O)N[C@H](C(=O)N2CCC[C@@H]2C(N)=O)[C@@H](C)O)[C@@H](C)O)[C@@H](C)O)NC(=O)[C@H](CCC(N)=O)NC(=O)[C@H](CC(C)C)NC(=O)[C@H](CCCCN)NC1=O | 0.091 nM | 120 |
| CC(C)C[C@H](NC(=O)[C@H](CCCCN)NC(=O)CNC(=O)[C@H](CC(C)C)NC(=O)[C@@H](NC(=O)[C@H](CS)NC(=O)[C@@H](NC(=O)[C@H](CO)NC(=O)[C@H](CC(C)C)NC(=O)[C@H](CC(N)=O)NC(=O)[C@H](CO)NC(=O)[C@@H](N)CS)[C@@H](C)O)C(C)C)C(=O)N[C@@H](CO)C(=O)N[C@@H](CCC(N)=O)C(=O)N[C@@H](CCC(=O)O)C(=O)N[C@@H](CC(C)C)C(=O)N[C@@H](Cc1c[nH]cn1)C(=O)N[C@@H](CCCCN)C(=O)N[C@@H](CC(C)C)C(=O)N[C@@H](CCC(N)=O)C(=O)N[C@H](C(=O)N[C@@H](Cc1ccc(O)cc1)C(=O)N1CCC[C@@H]1C(=O)N[C@@H](CCCN=C(N)N)C(=O)N[C@H](C(=O)N[C@@H](CC(N)=O)C(=O)N[C@H](C(=O)NCC(=O)N[C@@H](CO)C(=O)NCC(=O)N[C@H](C(=O)N1CCC[C@@H]1C(N)=O)[C@@H](C)O)[C@@H](C)O)[C@@H](C)O)[C@@H](C)O | 0.115 nM | 100 |

Second part, the compound after the results:

| ED50 [1] | Relative affinity [2] | SMILES |
| --- | --- | --- |
| 22 nM | < 0.0075 | CC[C@H](C)[C@H](NC(=O)[C@H](C)NC(=O)[C@@H](NC(=O)[C@H](CCC(N)=O)NC(=O)[C@H]1CCCN1C(=O)[C@H](Cc1ccccc1)NC(=O)[C@@H](N[C@@H](Cc1c[nH]cn1)C(=O)N1CCC[C@H]1C(=O)[C@H](CCCCN)NC(=O)[C@H](CC(N)=O)NC(=O)[C@H](Cc1ccccc1)NC(=O)[C@H](CC(=O)O)NC(=O)[C@H](CCC(N)=O)NC(=O)[C@@H](NC(=O)[C@H](Cc1ccc(O)cc1)NC(=O)[C@@H](NC(=O)CNC(=O)[C@H](CC(C)C)NC(=O)[C@H](CCSC)NC(=O)[C@H](CS)NC(=O)[C@@H](NC(=O)[C@H](CO)NC(=O)[C@H](CC(C)C)NC(=O)[C@H](CC(N)=O)NC(=O)CNC(=O)[C@@H](N)CS)[C@@H](C)O)[C@@H](C)O)[C@@H](C)O)[C@@H](C)O)[C@@H](C)O)C(=O)NCC(=O)N[C@H](C(=O)NCC(=O)N[C@@H](C)C(=O)N1CCC[C@@H]1C(N)=O)C(C)C |
| 104 nM | < 0.0075 | CC[C@H](C)[C@H](NC(=O)[C@H](C)NC(=O)[C@@H](NC(=O)[C@H](CCC(N)=O)NC(=O)[C@H]1CCCN1C(=O)[C@H](Cc1ccccc1)NC(=O)[C@@H](N[C@@H](Cc1c[nH]cn1)C(=O)NC(CCCCN)C(=O)[C@@H]1CCCN1C(=O)[C@H](CC(N)=O)NC(=O)[C@H](Cc1ccccc1)NC(=O)[C@H](CC(=O)O)NC(=O)[C@H](CCC(N)=O)NC(=O)[C@@H](NC(=O)[C@H](Cc1ccc(O)cc1)NC(=O)[C@@H](NC(=O)CNC(=O)[C@H](CC(C)C)NC(=O)[C@H](CCSC)NC(=O)[C@H](CS)NC(=O)[C@@H](NC(=O)[C@H](CO)NC(=O)[C@H](CC(C)C)NC(=O)[C@H](CC(N)=O)NC(=O)CNC(=O)[C@@H](N)CS)[C@@H](C)O)[C@@H](C)O)[C@@H](C)O)[C@@H](C)O)[C@@H](C)O)C(=O)NCC(=O)N[C@H](C(=O)NCC(=O)N[C@@H](C)C(=O)N1CCC[C@@H]1C(N)=O)C(C)C (some centres undefined) |
| 99 nM | 0.02 | CC[C@H](C)[C@H](NC(=O)[C@H](C)NC(=O)[C@@H](NC(=O)[C@H](CCC(N)=O)NC(=O)[C@@H]1CCCN1C(=O)[C@H](Cc1ccccc1)NC(=O)[C@@H](N[C@@H](Cc1c[nH]cn1)C(=O)N[C@@H](Cc1ccccc1)C(=O)[C@@H]1CCCN1C(=O)[C@H](CC(N)=O)NC(=O)[C@H](Cc1ccccc1)NC(=O)[C@H](CC(=O)O)NC(=O)[C@H](CCC(N)=O)NC(=O)[C@@H](NC(=O)[C@H](Cc1ccc(O)cc1)NC(=O)[C@@H](NC(=O)CNC(=O)[C@H](CC(C)C)NC(=O)[C@H](CCSC)NC(=O)[C@H](CS)NC(=O)[C@@H](NC(=O)[C@H](CO)NC(=O)[C@H](CC(C)C)NC(=O)[C@H](CC(N)=O)NC(=O)CNC(=O)[C@@H](N)CS)[C@@H](C)O)[C@@H](C)O)[C@@H](C)O)[C@@H](C)O)[C@H](C)O)C(=O)NCC(=O)N[C@H](C(=O)NCC(=O)N[C@@H](C)C(=O)N1CCC[C@H]1C(N)=O)C(C)C |
